Series [1] has as its target T1, mouse LIN28Δ, mouse TUT4 and pre-let-7g (Mus musculus, UniProt Q8K3Y3).
T1 sequence (Q8K3Y3 16-184): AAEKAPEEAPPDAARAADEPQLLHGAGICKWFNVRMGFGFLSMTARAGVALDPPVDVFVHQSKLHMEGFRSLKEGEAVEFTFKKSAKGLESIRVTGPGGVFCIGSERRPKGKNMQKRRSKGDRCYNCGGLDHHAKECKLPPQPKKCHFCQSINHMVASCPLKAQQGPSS
T1 sequence (B2RX14 230-1424 partner): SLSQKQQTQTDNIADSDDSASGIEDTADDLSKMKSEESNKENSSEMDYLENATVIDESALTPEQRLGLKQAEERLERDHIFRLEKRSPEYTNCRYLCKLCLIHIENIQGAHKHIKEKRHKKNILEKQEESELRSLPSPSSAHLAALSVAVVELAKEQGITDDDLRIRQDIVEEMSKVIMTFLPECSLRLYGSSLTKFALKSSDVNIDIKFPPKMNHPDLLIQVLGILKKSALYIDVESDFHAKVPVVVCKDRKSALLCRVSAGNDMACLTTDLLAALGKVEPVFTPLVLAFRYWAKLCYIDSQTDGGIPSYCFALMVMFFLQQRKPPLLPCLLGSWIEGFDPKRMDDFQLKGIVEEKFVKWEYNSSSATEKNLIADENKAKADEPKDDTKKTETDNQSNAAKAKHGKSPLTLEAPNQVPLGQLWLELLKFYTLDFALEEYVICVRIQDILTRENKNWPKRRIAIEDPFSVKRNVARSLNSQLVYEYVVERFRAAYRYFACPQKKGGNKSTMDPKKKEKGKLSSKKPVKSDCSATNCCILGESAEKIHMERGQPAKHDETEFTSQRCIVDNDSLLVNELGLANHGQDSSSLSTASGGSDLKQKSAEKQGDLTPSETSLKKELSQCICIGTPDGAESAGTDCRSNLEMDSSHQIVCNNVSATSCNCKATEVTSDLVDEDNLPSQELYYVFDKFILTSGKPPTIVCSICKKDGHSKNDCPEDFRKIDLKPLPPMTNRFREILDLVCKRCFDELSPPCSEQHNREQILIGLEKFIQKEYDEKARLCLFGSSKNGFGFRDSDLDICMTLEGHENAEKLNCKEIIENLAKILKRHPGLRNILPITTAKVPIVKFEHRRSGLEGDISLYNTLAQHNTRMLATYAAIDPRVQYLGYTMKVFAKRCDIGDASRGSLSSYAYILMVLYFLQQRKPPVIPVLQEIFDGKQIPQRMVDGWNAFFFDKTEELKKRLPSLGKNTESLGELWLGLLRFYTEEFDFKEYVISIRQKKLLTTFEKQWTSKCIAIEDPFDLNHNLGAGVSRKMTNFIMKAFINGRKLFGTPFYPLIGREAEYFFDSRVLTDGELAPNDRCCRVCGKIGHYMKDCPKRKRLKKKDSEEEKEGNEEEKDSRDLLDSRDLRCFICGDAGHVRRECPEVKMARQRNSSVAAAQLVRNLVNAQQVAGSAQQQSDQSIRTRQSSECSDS
Description: LIN28-mediated let-7 oligouridylation assay. The format is biochemical. The conditions noted are these: for Inhibition of LIN28-mediated oligouridylation: 40 μM compound, 37°C, denaturing PAGE. In short, it runs like this: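 Mouse LIN28A, mouse TUT4 (230–1424) and in vitro-transcribed, T4 PNK-radiolabelled pre-let-7g were incubated with test compound (40 μM screen; 80 μM follow-up) for 40 min at 37°C. Buffer: 20 mM Tris 7.5, 5% glycerol, 6 mM MgCl2, 6 mM DTT, 50 μM ZnCl2, 40 mM KCl, 200 μM UTP. Reactions were stopped with EDTA/SDS/proteinase K (50°C, 30 min) and run on denaturing PAGE. RNA and DMSO served as controls.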

The subject of another series is HeLaLIN28A. Put plainly: let-7-sensitive dual luciferase reporter assay, HeLaLIN28A. The format is cell-based, human. The conditions noted are these: 100 μM or higher concentrations, 48 hr. The essentials:
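A HeLa clone stably expressing low-level FLAG-LIN28A plus the 8×let-7 Renilla/firefly dual-luciferase sensor was treated 48 hr with vehicle (DMSO) or test compound at the indicated concentrations. Dual luciferase activity was then assayed, with firefly as internal control. Runs used 3 or 5 biological replicates; Student's t test against vehicle.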

Another series in a line: Solubility in solution. In kind it is physicochemical. The conditions noted are these: water / solution.
In series [2] the target is mouse LIN28Δ:preE-let-7d complex (Mus musculus, UniProt Q8K3Y3). Put plainly: HSQC spectroscopy. Particulars: 15N-labeled mouse LIN28Δ with unlabeled preE-let-7d. The format is binding.
Series [3] concerns LIN28-expressing mouse embryonic stem cells. Put plainly: Toxicity to mouse embryonic stem cells. In kind it is cell-based.
Series [4] deals with HeLa cells that do not express LIN28. Put plainly: Toxicity to HeLa cells. In kind it is cell-based, human.
In series [5] the target is T2, LIN28ΔF73A (human, UniProt Q9H9Z2 16-187, F73A).
T2 sequence: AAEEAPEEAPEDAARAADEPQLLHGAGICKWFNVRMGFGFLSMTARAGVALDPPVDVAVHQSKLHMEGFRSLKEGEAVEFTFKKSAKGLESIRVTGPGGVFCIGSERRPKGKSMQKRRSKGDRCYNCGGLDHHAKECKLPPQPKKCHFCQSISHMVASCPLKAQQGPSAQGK
Description: competition.

Series [6] deals with T3, LIN28Δ (human, UniProt Q9H9Z2 16-187).
T3 sequence: T2 sequence with A58F
Put plainly: competition.

For series [7], the target named is T3, LIN28Δ. Put plainly: competition. The source holds these as a separate data set.
A further series concerns the target T4, LIN28ΔF73A/Y140A (human, UniProt Q9H9Z2 16-187, F73A;Y140A).
T4 sequence: T2 sequence with Y125A
Put plainly: fluorescence polarization. (In general: Polarisation of emitted light reports the rotation of a fluorescent probe.)

For series [8], the target named is T2, LIN28ΔF73A. Description: fluorescence polarization.
Another series deals with T5, LIN28ΔY140A (human, UniProt Q9H9Z2 16-187, Y140A).
T5 sequence: T2 sequence with A58F, Y125A
Put plainly: fluorescence polarization.

The target in series [9] is T3, LIN28Δ. Put plainly: fluorescence polarization.

Where a chain is given by its changes, count along the chain named. “Also recorded” adds a separate entry of the source. Like-named read-outs stand apart in the source and are kept apart here.

One may read the IC50 as the concentration that inhibits the measured activity by half. A higher IC50 goes with weaker potency in that assay. As usually defined, the Kd is the constant that tells how readily two partners part at equilibrium.

For the molecule `C=CC(C)(C)c1[nH]c2ccccc2c1C1=C(O)C(=O)C(c2c[nH]c3c(CC=C(C)C)cccc23)=C(O)C1=O` [DAQ-B1, demethylasterriquinone B1], the “Inhibition of LIN28-mediated oligouridylation” value in series [1] is reported as “completely inhibited”.

As to `Cc1cc2c(C(C)C)c(O)c(O)c(C=O)c2c(O)c1-c1c(C)cc2c(C(C)C)c(O)c(O)c(C=O)c2c1O` [Gossypol], the “Inhibition of LIN28-mediated oligouridylation” value in [1] is reported as “completely inhibited”.

As for `CNc1cncc(C(=O)O)c1` [5-(methylamino)nicotinic acid], in series [1] (80 μM, compared to DMSO negative control), the “Inhibition of LIN28-mediated let-7 oligouridylation” value was “weak activities”. The “Relative Renilla luciferase activity” value in the series on HeLaLIN28A is recorded as “significant reduction of the relative Renilla luciferase activity; also recorded: weak activities”.

For `O=C1C=CC(=NS(=O)(=O)c2ccc(C(=O)O)cc2)C=C1` [LI20], the Solubility entry in the series “Solubility in solution” is “poor solubility in solution”. Moreover, the “Inhibition of LIN28-mediated oligouridylation” value in series [1] is “completely inhibited”.

Consider `c1ccc(CN(CCN(Cc2ccccn2)Cc2ccccn2)Cc2ccccn2)nc1` [TPEN], for which the “HSQC peak intensity changes” value in series [2] is on record as “a number of peaks had significant reduction in intensity”. The Toxicity entry in series [3] and in series [4] was “shows toxicity” in each case. For the same molecule, the “Inhibition of LIN28-mediated oligouridylation” value in series [1] was “completely inhibited”.

As for `CC1(C)C(=O)N=C2C1=C(O)C(=O)c1ccccc12` [BVT-948], the “Inhibition of LIN28-mediated oligouridylation” value in series [1] is reported as “completely inhibited”.

On to UAGGAGA (ssRNA) [ZKD-binding riboprobe UAGGAGA], for which the IC50 was 1200 nM with LIN28ΔF73A [5] and 3500 nM with LIN28Δ [6].

On to GGGGUAGUGAUUUUACCCUGUUUA (structured_RNA) [CSD-binding riboprobe], for which the IC50 with LIN28Δ [7] was 157 nM.

In turn, GGGGUAGUGAUUUUACCCUGUUUAGGAGAU (structured_RNA) [preE-let-7f-1 unlabeled] came in with an IC50 in the series with LIN28Δ [7] of 44 nM.

Take GGGGUAGUGAUUUUACCCUGUUUAGGAGAU (structured_RNA) [preE-let-7f-1-FAM]: the Kd was found to be 589 nM with LIN28ΔF73A/Y140A, 72.4 nM in the series with LIN28ΔF73A [8], 78.5 nM with LIN28ΔY140A and 28.5 nM with LIN28Δ [9].

Values taken from publication PMC6511231 (Cell reports, 2018).
